# How the values were obtained:
# [1] = system: Mus musculus; test: Anticonvulsant activity against mouse model of LiCa/pilocarpine-induced status epilepticus assessed as total power at 20 mg/kg, po for 10 days by EEG method relative to control; type: functional; settings: time 10 day
# Procedure, shortened: (§1)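 Male mice (20-30 g), five per group, dosed orally once daily for 10 days. Status epilepticus was then induced with LiCa (3 mEq/kg i.p.), atropine sulfate (1 mg/kg i.p.) 30 min before pilocarpine, and pilocarpine HCl (300 mg/kg i.p.) 2 h after LiCa. Normal controls received oral distilled water. Comparators were untreated SE, phenytoin and lamotrigine. One-way ANOVA with Tukey post-hoc; mean ± SD.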
# [2] = system: Mus musculus; test: Anticonvulsant activity against mouse model of LiCa/pilocarpine-induced status epilepticus assessed as alpha at 20 mg/kg, po for 10 days by EEG method relative to control; type: functional; settings: time 10 day; procedure, shortened: as §1
# [3] = system: Mus musculus; test: Anticonvulsant activity against mouse model of LiCa/pilocarpine-induced status epilepticus assessed as amplitude at 20 mg/kg, po for 10 days by EEG method relative to control; type: functional; settings: time 10 day; procedure, shortened: as §1
# [4] = system: Mus musculus; test: Anticonvulsant activity against mouse model of LiCa/pilocarpine-induced status epilepticus assessed as amplitude density at 20 mg/kg, po for 10 days by EEG method relative to control; type: functional; settings: time 10 day; procedure, shortened: as §1
# [5] = system: Mus musculus; test: Anticonvulsant activity against mouse model of LiCa/pilocarpine-induced status epilepticus assessed as total power density at 20 mg/kg, po for 10 days by EEG method relative to control; type: functional; settings: time 10 day; procedure, shortened: as §1
# [6] = system: Mus musculus; test: Anticonvulsant activity against mouse model of LiCa/pilocarpine-induced status epilepticus assessed as delta at 20 mg/kg, po for 10 days by EEG method relative to control; type: functional; settings: time 10 day; procedure, shortened: as §1
# [7] = system: Mus musculus; test: Anticonvulsant activity against mouse model of LiCa/pilocarpine-induced status epilepticus assessed as MDA level in brain at 20 mg/kg, po for 10 days by calorimetric method relative to control; type: functional; settings: time 10 day; procedure, shortened: as §1
# [8] = system: Mus musculus; test: Anticonvulsant activity against mouse model of LiCa/pilocarpine-induced status epilepticus assessed as theta at 20 mg/kg, po for 10 days by EEG method relative to control; type: functional; settings: time 10 day; procedure, shortened: as §1
# [9] = system: Mus musculus; test: Anticonvulsant activity against mouse model of LiCa/pilocarpine-induced status epilepticus assessed as power pV2 at 20 mg/kg, po for 10 days by EEG method relative to control; type: functional; settings: time 10 day; procedure, shortened: as §1
# [10] = system: Mus musculus; test: Anticonvulsant activity against mouse model of LiCa/pilocarpine-induced status epilepticus assessed as mean power frequency at 20 mg/kg, po for 10 days by EEG method relative to control; type: functional; settings: time 10 day; procedure, shortened: as §1
# [11] = system: Mus musculus; test: Anticonvulsant activity against mouse model of LiCa/pilocarpine-induced status epilepticus assessed as spectral edge frequency at 20 mg/kg, po for 10 days by EEG method relative to control; type: functional; settings: time 10 day; procedure, shortened: as §1
# [12] = system: WI-38; test: Cytotoxicity against human WI-38 cells assessed as reduction in cell viability after 48 hrs by MTT assay; type: cell-based; settings: WI-38, 48 h
# Procedure, shortened: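 Cells from ATCC grown in DMEM with 10% FBS, insulin and 1% penicillin-streptomycin. Plated at 1.2-1.8 × 10,000 cells/well for 24 h, then exposed to compounds in DMSO vehicle for 48 h. MTT 0.5 mg/ml added for 2 h; absorbance read at 570 nm. Experiments run in triplicate.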
# [13] = system: Mus musculus; test: Anticonvulsant activity against mouse model of LiCa/pilocarpine-induced status epilepticus assessed as GSH level in brain at 20 mg/kg, po for 10 days by calorimetric method relative to control; type: functional; settings: time 10 day; procedure, shortened: as §1
# [14] = system: Mus musculus; test: Anticonvulsant activity against mouse model of LiCa/pilocarpine-induced status epilepticus assessed as GABA level in brain at 20 mg/kg, po for 10 days by ELISA relative to control; type: functional; settings: time 10 day; procedure, shortened: as §1
# [15] = system: Mus musculus; test: Anticonvulsant activity against mouse model of LiCa/pilocarpine-induced status epilepticus assessed as Glutamate level in brain at 20 mg/kg, po for 10 days by ELISA relative to control; type: functional; settings: time 10 day; procedure, shortened: as §1
SMILES,Activity [1],Activity [2],Activity [3],Activity [4],Activity [5],Activity [6],Activity [7],Activity [8],Activity [9],Activity [10],Activity [11],IC50 [12],Activity [13],Activity [14],Activity [15]
Cc1nn(-c2ccccc2)c2nc(C(=O)N3NC(=O)/C(=C/c4ccc(Cl)cc4)N=C3c3ccc(Cl)cc3)[nH]c(=O)c12,37.32%,4.62%,89.78%,54.1%,233.86%,313.77%,-63.24%,41.15%,225.84%,-37.61%,-21.45%,19.3 nM,144.08%,74.49%,-57.79%
O=C1NC(=O)C(c2ccccc2)(c2ccccc2)N1 [PHENYTOIN],51.6%,-14.82%,158.67%,175.08%,381.63%,485.9%,-56.88%,19.76%,332.89%,-58.54%,-38.74%,,156.39%,92.87%,-81.35%
Cc1nn(-c2ccccc2)c2nc(C(=O)N3NC(=O)/C(=C/c4ccccc4)N=C3c3ccccc3)[nH]c(=O)c12,13.12%,12.39%,67.11%,78.42%,229.32%,314.32%,-72.13%,28.9%,138.76%,-30.24%,-16.31%,49.5 nM,154.11%,61.71%,-58.33%
COc1ccc(/C=C2\N=C(c3ccccc3)N(C(=O)c3nc4c(c(C)nn4-c4ccccc4)c(=O)[nH]3)NC2=O)cc1,30.61%,-5.51%,99.56%,88.15%,265.27%,368.94%,-54.04%,29.32%,230.03%,-48.49%,-25.28%,97.7 nM,141.33%,68.66%,-76.21%
COc1ccc(/C=C2\N=C(c3ccc(Cl)cc3)N(C(=O)c3nc4c(c(C)nn4-c4ccccc4)c(=O)[nH]3)NC2=O)cc1,14.87%,-4.74%,71.11%,46.81%,245.46%,330.62%,-67.54%,20.25%,190.77%,-40.42%,-22.51%,25 nM,150.97%,87.03%,-66.54%
Cc1ccc(C2=N/C(=C/c3ccccc3)C(=O)NN2C(=O)Cc2nc3c(c(C)nn3-c3ccccc3)c(=O)[nH]2)cc1,23.32%,-5.99%,90.67%,110.33%,302.31%,366.41%,-69.74%,11.83%,243.46%,-46.23%,-29%,85.6 nM,188.85%,91.22%,-82.89%
Cc1nn(-c2ccccc2)c2nc(CC(=O)N3NC(=O)/C(=C\c4ccc(Cl)cc4)N=C3c3ccc(Cl)cc3)[nH]c(=O)c12,0.58%,35.86%,45.78%,69.3%,181.99%,239.87%,-60.61%,54.18%,126.51%,-25.05%,-13.39%,12.9 nM,146.06%,82.22%,-58.56%
Cc1nn(-c2ccccc2)c2nc(CC(=O)N3NC(=O)/C(=C\c4ccccc4)N=C3c3ccc(Cl)cc3)[nH]c(=O)c12,0.29%,34.85%,55.11%,68.09%,175.43%,264.98%,-46.88%,34.99%,117.95%,-28.52%,-17.33%,80.2 nM,191.86%,40.05%,-45.51%
Cc1ccc(C2=N/C(=C\c3ccccc3)C(=O)NN2C(=O)c2nc3c(c(C)nn3-c3ccccc3)c(=O)[nH]2)cc1,15.45%,9.13%,62.22%,36.17%,210.16%,241.85%,-66.18%,32.01%,143.79%,-37.93%,-22.26%,24.5 nM,173.91%,59.73%,-72.91%
Cc1nn(-c2ccccc2)c2nc(CC(=O)N3NC(=O)/C(=C\c4ccc(Cl)cc4)N=C3c3ccccc3)[nH]c(=O)c12,23.03%,0.12%,82.67%,63.22%,248.78%,327.42%,-74.39%,20.33%,204.36%,-44.11%,-28.09%,111 nM,170%,80.61%,-76.98%
CS(=O)(=O)CCNCc1ccc(-c2ccc3ncnc(Nc4ccc(OCc5cccc(F)c5)c(Cl)c4)c3c2)o1 [LAPATINIB],33.24%,-8.6%,122.67%,142.55%,346.9%,425.44%,-57.67%,12.11%,272.65%,-50.58%,-34.07%,45.2 nM,172.32%,83.04%,-81.12%
Cc1nn(-c2ccccc2)c2nc(C(=O)N3NC(=O)/C(=C/c4ccccc4)N=C3c3ccc(Cl)cc3)[nH]c(=O)c12,10.2%,27.21%,54.67%,76.29%,200.5%,254.07%,-55.28%,16.08%,133.56%,-22.83%,-13.59%,55 nM,80.37%,89.37%,-39.91%
COc1ccc(/C=C2\N=C(c3ccc(C)cc3)N(C(=O)c3nc4c(c(C)nn4-c4ccccc4)c(=O)[nH]3)NC2=O)cc1,18.66%,4.98%,79.11%,56.84%,222.48%,295.04%,-46.76%,32.29%,198.49%,-32.59%,-18.75%,36.8 nM,98.02%,79.64%,-67.77%
COc1ccc(/C=C2/N=C(c3ccccc3)N(C(=O)Cc3nc4c(c(C)nn4-c4ccccc4)c(=O)[nH]3)NC2=O)cc1,16.62%,2.55%,66.22%,47.72%,215.63%,266.63%,-66.91%,24.43%,167.62%,-39.36%,-21.87%,17.2 nM,136.46%,104.31%,-75.98%

# — ChEMBL document CHEMBL4732181, “Pyrazolo[3,4-d]pyrimidine-based dual EGFR T790M/HER2 inhibitors: Design, synthesis, structure-activity relationship and biological activity as potential antitumor and anticonvulsant agents” (Eur J Med Chem, 2021)
